Measurements gathered from unrelated publications.
Lines come from different studies, so protocols differ.
CA12: Carbonic anhydrase 12 (CA12, Homo sapiens, UniProt O43570)
SLC6A3: Sodium-dependent dopamine transporter (SLC6A3, Homo sapiens, UniProt Q01959)

SMILES	target	assay	setting	Ki
COc1cc2c(cc1OC)CN(CCc1ccc(NC(=O)c3cccc4c(=O)c5cccc(OC)c5[nH]c34)cc1)CC2	D(3) dopamine receptor (DRD3, Homo sapiens, UniProt P35462)	cell-free assay	–	77 nM
O=C(Nc1ccc2c(c1)C=CCP(=O)(O)O2)c1ccc(I)cc1	CA12	enzyme activity, inhibitor, stopped-flow	–	57.5 nM
CCCCC1CNC2CCc3ccc(OC)cc3C12 (racemic)	SLC6A3	ligand displacement, radioligand	–	> 10000 nM
COC(=O)[C@H]1[C@@H](c2ccc(Cl)cc2)C[C@@H]2CC[C@H]1N2CCCCCCCCCc1c2ccccc2cc2ccccc12	SLC6A3	ligand displacement, radioligand	pH 7.4	24 nM
CCOP1(=O)CC=Cc2cc(N)ccc2O1 (stereo not drawn)	CA12	enzyme activity, inhibitor, stopped-flow	–	16.6 nM
Cc1c(Cl)c(=O)oc2cc(OCCCC[Se]C#N)ccc12	CA12	enzyme activity, inhibitor, stopped-flow	–	71.6 nM
COc1ccc(NC(=O)Nc2ccc3c(c2)C=CCP(=O)(O)O3)cc1	CA12	enzyme activity, inhibitor, stopped-flow	–	> 10000 nM
COC(=O)[C@H]1[C@@H](c2ccc(Cl)c(Cl)c2)C[C@@H]2CC[C@H]1N2CCCOCc1ccc2cc3ccccc3cc2c1	SLC6A3	ligand displacement, radioligand	pH 7.4, cell membranes	204 nM
Cc1cc(=O)oc2cc(OCCCC[Se]C#N)ccc12	CA12	enzyme activity, inhibitor, stopped-flow	–	51.6 nM
